Biofilm kill mix: clotrimazole potentiators killing C. albicans biofilm, primary screen, 4-compound mixtures | C. albicans biofilm persisters + clotrimazole, fluorescence viability; primary screen in compound mixtures of four per well | inhibition, % at 7.6 µM | AID 1242, 2008 | actives 0.02% (n = 120,000);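 active = inhibition above 30.3% in the primary screen of four-compound pools, then above 30% when the compound was retested; inconclusive = passed the primary limit but could not be retested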;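 note: compounds exposed to preformed 24 h biofilms for 48 h; 0% = untreated biofilm control and 100% = clotrimazole plus chlorhexidine kill blank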
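Probe or stimulus – Clotrimazole 50 µg/mL co-treatment · System – C. albicans biofilms · Schedule – 24 h biofilm formation, then 48 h compound exposure, 37 °C · Evaluation – percent inhibition of biofilm viability · Technique – 2-h Alamar Blue fluorescence, 535/590 nm excitation/emission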
RGS16-Gao: modulators of RGS16 binding to Galphao, primary screen, biochemical, human proteins, multiplexed bead flow cytometry; bead-based flow cytometry RGS16-Galphao binding, fluorescence; actives lie on both sides; binding response (% of control), % at 10 µM; actives 0.38% (n = 220,000);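 note: Galphao activated by GDP with aluminum fluoride before binding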
RGS4-Gao reg: modulators of RGS4 binding to Galphao, primary screen, biochemical, multiplexed bead flow cytometry; binding response (% of control), % at 10 µM; Guanine nucleotide-binding protein G(o) subunit alpha (Homo sapiens), P09471; actives lie on both sides; actives 0.33% (n = 220,000); in the data active = binding response below about 49% or above about 150%; inactive = in between;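 note: fluorescent Galphao activated with aluminum fluoride binding bead-coupled RGS4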
Target sequence (P09471 whole entry, looked up): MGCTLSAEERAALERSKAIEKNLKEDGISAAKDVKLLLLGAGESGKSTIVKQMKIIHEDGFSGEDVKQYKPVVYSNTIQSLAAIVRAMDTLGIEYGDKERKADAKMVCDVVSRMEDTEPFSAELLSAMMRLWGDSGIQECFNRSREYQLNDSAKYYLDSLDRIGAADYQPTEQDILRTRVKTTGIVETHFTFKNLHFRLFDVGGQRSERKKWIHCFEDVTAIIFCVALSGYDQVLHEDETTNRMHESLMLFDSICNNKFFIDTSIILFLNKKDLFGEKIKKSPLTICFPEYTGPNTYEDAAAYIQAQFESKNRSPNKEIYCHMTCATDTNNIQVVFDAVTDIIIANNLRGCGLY
RGS7-Gao: RGS7-Galphao binding modulators, primary screen, biochemical, multiplexed bead flow cytometry; actives lie on both sides; binding response (% of control), % at 10 µM; actives 0.35% (n = 220,000); in the data active = binding response below about 49% or above about 150%; inconclusive = no clear call, values can overlap the other calls; inactive = in between;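 note: fluorescent Galphao held in activated GDP-AlF4 state binding bead-coupled RGS7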
RGS8-Gao reg: RGS8-Galphao binding modulators, primary screen, biochemical, multiplexed bead flow cytometry. AID 1423, 2008. actives 0.34% (n = 220,000). Guanine nucleotide-binding protein G(o) subunit alpha (Homo sapiens), P09471. actives lie on both sides. response (percent of control binding), % at 10 µM; in the data active = response below about 60% or above about 140%; inactive = in between;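 note: Galphao activated as the GDP aluminium fluoride complex binding bead-coupled RGS8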
RGS-Gao: modulators of RGS–Galpha-o binding, primary screen, biochemical, multiplexed beads, flow cytometry, RGS4/7/8/16/19. AID 1504, 2009. actives 99% (n = 1,600). multiplexed bead flow cytometry. shares compounds with RGS16-Gao. RGS4–Galpha-o binding response, % at 10 µM;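 note: fluorescently labeled Galpha-o bound to GDP with aluminium fluoride binding biotinylated RGS beads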
Target sequence (P09471 whole entry, looked up): as above
Target sequence (P49798 whole entry, looked up): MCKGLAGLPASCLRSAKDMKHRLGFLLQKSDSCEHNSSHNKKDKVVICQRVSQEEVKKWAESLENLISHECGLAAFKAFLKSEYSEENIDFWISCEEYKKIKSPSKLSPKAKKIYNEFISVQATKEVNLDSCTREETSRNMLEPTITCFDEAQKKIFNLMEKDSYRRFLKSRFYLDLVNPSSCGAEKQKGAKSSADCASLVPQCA
Biotin-avidin: disruption of biotin probe capture by avidin, counter-screen for RGS protein interaction modulators, biochemical, flow cytometry, bead-based | shares compounds with RGS16-Gao | inhibition, % at 10 µM | 1,700 tested, under 10 active | streptavidin beads, fluorescein-biotin binding;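 active = inhibition above 50%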;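 note: median green fluorescence of gated singlet beads compared with DMSO control wells; 0% = DMSO wells and 100% = complete loss of bead fluorescence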
RGS8-Gao single: RGS8-Galphao binding modulators, confirmation, biochemical, multiplexed bead flow cytometry, single concentration. shares compounds with RGS16-Gao. bead-based flow cytometry RGS8-Galphao binding, fluorescence; actives lie on both sides. binding response (% of control), % at 10 µM. actives 3% (n = 1,700). AID 1836, 2009; in the data active = binding response below about 72% or above about 130%; inactive = in between;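 note: Galphao activated as GDP AlF4 complex before binding bead RGS8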
RGS7-Gao single: RGS7-Galphao binding modulators, confirmation, biochemical, multiplexed bead flow cytometry, single concentration. shares compounds with RGS16-Gao. bead-based flow cytometry RGS7-Galphao binding; actives lie on both sides. response (percent of control binding), % at 10 µM. actives 7.8% (n = 1,700). AID 1837, 2009; in the data active = response below about 75% or above about 130%; inactive = in between;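 note: fluorescent Galphao activated with GDP and aluminum fluoride binding bead-coupled RGS7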
RGS16-Gao single: modulators of RGS16-Galphao protein binding, confirmation, biochemical, single concentration, multiplexed bead flow cytometry | shares compounds with RGS16-Gao | bead-based flow cytometry; actives lie on both sides | response (% of control binding), % at 10 µM | actives 4% (n = 1,700) | AID 1838, 2009; in the data active = response below about 74% or above about 130%; inactive = in between;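 note: Galphao activated as the GDP aluminium fluoride complex binding bead-coupled RGS16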
RGS4-Gao confirm: modulators of RGS4-Galphao protein binding, confirmation, biochemical, single concentration, multiplexed bead flow cytometry; shares compounds with RGS16-Gao; actives lie on both sides; binding response (% of control), % at 10 µM; actives 4% (n = 1,700); in the data active = binding response below about 74% or above about 130%; inactive = in between
RGS19-Gao single: regulators of RGS19-Galphao binding, confirmation, biochemical, single point, multiplexed bead flow cytometry; response (percent of control binding), % at 10 µM; shares compounds with RGS16-Gao; actives 5% (n = 1,700); bead-based flow cytometry RGS19-Galphao binding; actives lie on both sides; in the data active = response below about 50% or above about 160%; inactive = in between;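 note: 100% = no compound control and 0% = blank background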
The depositor's hits bear a star; i = inactive; ? = inconclusive; / = no result given; [ ] = remark or other dose. An excerpt weighted towards active compounds, which were near 0.74% of everything screened. Unless noted, the rule behind the calls is not given here.

SMILES	Biofilm kill mix	RGS16-Gao	RGS4-Gao reg	RGS7-Gao	RGS8-Gao reg	RGS-Gao	Biotin-avidin	RGS8-Gao single	RGS7-Gao single	RGS16-Gao single	RGS4-Gao confirm	RGS19-Gao single
CN(Cc1cn(C)nc1-c1ccccc1F)CC1CCN(Cc2ccccc2)CC1	21	100	97	?	100	/	/	/	/	/	/	/
O=[N+]([O-])c1ccc(C2=NN(c3ccccc3)C(c3ccco3)C2)cc1 (stereo unspecified)	11	119	125	?	103	/	/	/	/	/	/	/
CCN(CC)Cc1c(-c2ccccc2)[nH]c2ccc(C)cc2c1=O	/	409	110	104	142*[activator]	110*	-3	107	100	107	102	91
COCCNCc1nc2sc(C)c(-c3ccccc3)c2c(=O)[nH]1	21	104	104	?	103	/	/	/	/	/	/	/
COC(=O)c1ccccc1NC(=S)N(Cc1ccc2c(c1)OCO2)Cc1cc2ccc(C)cc2[nH]c1=O	8	107	105	103	105	/	/	/	/	/	/	/
C=CCN1C(=O)C2(NNc3ccccc3O2)c2ccccc21 (stereo unspecified)	/	102	100	99	101	/	/	/	/	/	/	/
CC(C)CCNC(=O)CN(Cc1cccs1)C(=O)CCC(=O)Nc1nccs1	/	101	98	100	102	/	/	/	/	/	/	/
O=c1cc(-c2ccccc2F)oc2ccccc12	10	94	97	94	98	/	/	/	/	/	/	/
C/C(Cc1ccccc1)=N\NC(=O)CNC(=O)c1ccccc1Br	13	17*	88	86	73	88*	0	101	75*	93	80	83
Clc1cc2cccnc2c2ccccc12	12	i	-47*	-24*	3.0*	/	-1	98	102	100	102	96
O=C(O)c1ccc(/C=N/N2CCN(Cc3ccc(Cl)cc3)CC2)cc1	23	262	117	125	148*[activator]	117*	-2	98	83	93	91	83
C#CCOCCOCCOCCNc1nc(N2CCN(C(=O)[C@H]([C@@H](C)CC)n3cc([C@@H](N)CO)nn3)CC2)nc(N2CCN(C(=O)[C@H]([C@@H](C)CC)n3cc([C@@H](N)Cc4ccc(O)cc4)nn3)CC2)n1	15	18*	22*	18*	41*	/	0	100	101	99	99	88
CCNC(=S)N(Cc1ccc2c(c1)OCO2)C1CC(=O)N(c2ccc(OC)cc2)C1=O (stereo unspecified)	/	32	85	82	71	/	/	/	/	/	/	/
CCCc1nc2ccc(NC(=O)NCCC(=O)OCC)cc2c(=O)n1Cc1ccc(Cl)cc1	-2	8.6*	89	85	69	89*	0	103	100	103	102	103
O=C(Nc1ccc(CN2CCCCC2)cc1)Nc1ccc(Br)cc1Cl	4	101	106	110	101	/	/	/	/	/	/	/
N#CC(C(=O)OC1CCCCC1)c1nc2ccccc2nc1N1CCOCC1 (stereo unspecified)	/	106	119	171*[activator]	96	119*	/	/	/	/	/	/
COc1ccc(N(CC(=O)Nc2ccc(OC)c(Cl)c2)S(=O)(=O)c2c(C)noc2C)cc1	/	227*[activator]	116	116	141*[activator]	116*	-2	101	101	104	102	97
C=C(C)c1cccc(C(C)(C)NC(=O)N2CCN(CC)CC2)c1	/	109	100	98	104	/	/	/	/	/	/	/
Cc1cc(C)c(S(=O)(=O)Nc2ccc(O)cc2)c(C)c1	/	293	126	118	141*[activator]	126*	0	100	99	101	101	99
OCCN(Cc1ccccc1)Cc1ccc(C(F)(F)F)cc1	/	102	102	98	100	/	/	/	/	/	/	/
Cc1ccc(-n2ncc3c(=O)[nH]c(SCC(=O)N4CCC(C)CC4)nc32)cc1C	/	185*[activator]	112	114	123	112*	3	97	99	100	99	98
CCOC(=O)C1=C(N)OC2=C(C(=O)CCC2)C1c1ccccc1OC (stereo unspecified)	-1	105	99	99	101	/	/	/	/	/	/	/
c1ccc(C2CCC(N3CCNCC3)CC2)cc1 (stereo unspecified)	11	250*[activator]	120	122	141*[activator]	120*	-1	103	94	97	93	102
O=c1c2c(nc3nc(NCc4cccc5ccccc45)[nH]n13)CCC2	16	134	100	101	111	/	/	/	/	/	/	/
CCCCCn1c(CN(C)Cc2ccccc2)nc2c1c(=O)n(C)c(=O)n2C	/	238*[activator]	110	110	129	110*	-3	100	100	99	100	103
COc1ccc2oc3cc(C)[n+]([O-])c(-c4ccc(Cl)cc4)c3c2c1	16	90	41*	52	78	/	i	105	114	112	111	107
